Active and inactive are the calls of the source. The calls are words filed in the database; no cut-off is given here.
Columns and labels:
[1] = Cytotoxicity against human Non-small cell lung carcinoma cells; type: functional
Outline: (§1)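 NCI 60-cell-line human tumour screen, with subpanels for leukemia, melanoma, lung, colon, kidney, ovary, breast, prostate and CNS. Compounds were dissolved in DMSO and tested at five ten-fold dilutions, highest 10^-4 M (10^-3 M for some). Endpoints were GI50, TGI and LC50, reported as negative log molar. Some compounds were assayed once, others two or three times.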

[2] = Cytotoxicity against human colon cancer cells; type: functional; details: Cancer cell lines; outline: as §1
[3] = Cytotoxicity against human central nervous system cancer cells; type: functional; details: Cancer cell lines; outline: as §1
[4] = Cytotoxicity against human melanoma cells; type: functional; details: Melanoma cell
[5] = Cytotoxicity against human ovarian cancer cells; type: functional; details: Cancer cell lines
[6] = Cytotoxicity against human renal cancer cells; type: functional; details: Cancer cell lines; outline: as §1
[7] = Cytotoxicity against human prostate cancer cells; type: functional; details: Cancer cell lines; outline: as §1
[8] = Cytotoxicity against human breast cancer cells; type: functional; details: Cancer cell lines
Outline: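 MTT cytotoxicity assay in breast cancer cell lines; proliferation expressed as percent growth inhibition relative to vehicle-treated control cells; IC50 reported.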

[9] = Cytotoxicity against human leukemia cells; type: functional; details: Leukemia cell; outline: as §1
[10] = Inhibition of plasma membrane electron transport pathway in mitochondrial gene-knockout human HL60p'0 cells by WST1 reduction assay
Outline: (§2)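 Cells at 10^5 per well in 0.1 ml pretreated 30 min with compound in DMSO (<0.1% final), then WST-1/mPMS added (final 500 µM and 20 µM); WST-1 reduction followed in real time at 450 nm; averages ± S.E.M. of four independent experiments.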

[11] = Inhibition of plasma membrane electron transport pathway in human HL60 cells by WST1 reduction assay; type: cell-based; details: HL-60; outline: as §2
[12] = Inhibition of plasma membrane electron transport pathway in human B1647 cells by WST1 reduction assay; type: cell-based; outline: as §2
[13] = Inhibition of plasma membrane electron transport pathway in human HEL cells by WST1 reduction assay; type: cell-based; outline: as §2
[14] = Inhibition of plasma membrane electron transport pathway in human Mo7e cells by WST1 reduction assay; type: cell-based; outline: as §2
[15] = tested on: B1647; assay: Antiproliferative activity against human B1647 cells after 48 hrs by MTT assay; type: functional, cell-based
[16] = tested on: HEL; assay: Antiproliferative activity against human HEL cells after 48 hrs by MTT assay; type: functional, cell-based
[17] = tested on: Mo7e; assay: Antiproliferative activity against human Mo7e cells after 48 hrs by MTT assay; type: functional, cell-based
[18] = tested on: Mus musculus; assay: Toxicity in ip dosed mouse assessed as maximum tolerated dose after 14 days; type: organism-based; details: in vivo, 336 h
Outline: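 Mice received a single i.p. injection of 400 mg/kg. If the animal survived 14 days, MTD was 400 mg/kg. If it died, the dose was lowered to 200 mg/kg and then halved repeatedly until a tolerated dose was found, which was taken as the MTD.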

[19] = tested on: Mus musculus; assay: Toxicity in human HL60(TB) cells xenografted mouse assessed as mean net weight loss at 200 mg/kg, ip dosed as Q4Dx3, day 7 schedule measured on day 14; type: organism-based; design: dose 200 mg/kg, route intraperitoneal; details: in vivo
[20] = tested on: Mus musculus; assay: Toxicity in human HL60(TB) cells xenografted mouse assessed as mean net weight loss at 134 mg/kg, ip dosed as Q4Dx3, day 7 schedule measured on day 14; type: organism-based; design: dose 134 mg/kg, route intraperitoneal; details: in vivo
[21] = tested on: Mus musculus; assay: Toxicity in human HL60(TB) cells xenografted mouse assessed as mean net weight loss at 90 mg/kg, ip dosed as Q4Dx3, day 7 schedule measured on day 22; type: organism-based; design: dose 90 mg/kg, route intraperitoneal; details: in vivo
[22] = tested on: Mus musculus; assay: Toxicity in human HL60(TB) cells xenografted mouse assessed as drug induced death at 200 mg/kg, ip dosed as Q4Dx3, day 7 schedule measured on day 14; type: organism-based; design: dose 200 mg/kg, route intraperitoneal; details: in vivo
[23] = tested on: Mus musculus; assay: Toxicity in human HL60(TB) cells xenografted mouse assessed as drug induced death at 134 mg/kg, ip dosed as Q4Dx3, day 7 schedule measured on day 14; type: organism-based; design: dose 134 mg/kg, route intraperitoneal; details: in vivo
[24] = tested on: Mus musculus; assay: Toxicity in human HL60(TB) cells xenografted mouse assessed as drug induced death at 90 mg/kg, ip dosed as Q4Dx3, day 7 schedule measured on day 22; type: organism-based; design: dose 90 mg/kg, route intraperitoneal; details: in vivo
[25] = Antitumor activity against human HL60(TB) cells xenografted in mouse assessed as effect on tumor growth at 200 mg/kg, ip dosed as Q4Dx3, day 7 schedule measured on day 19 relative to control; type: functional, HL-60(TB); details: route intraperitoneal
[26] = Antitumor activity against human HL60(TB) cells xenografted in mouse assessed as effect on tumor growth at 134 mg/kg, ip dosed as Q4Dx3, day 7 schedule measured on day 19 relative to control; type: functional, HL-60(TB); details: route intraperitoneal
[27] = Antitumor activity against human HL60(TB) cells xenografted in mouse assessed as tumor growth delay at 90 mg/kg, ip dosed as Q4Dx3, day 7 schedule day 7 schedule measured on day 19 relative to control; type: functional, HL-60(TB); details: route intraperitoneal
[28] = Antitumor activity against human HL60(TB) cells xenografted in mouse assessed as tumor growth delay at 200 mg/kg, ip dosed as Q4Dx3, day 7 schedule relative to control; type: functional, HL-60(TB); details: route intraperitoneal
[29] = Antitumor activity against human HL60(TB) cells xenografted in mouse assessed as tumor growth delay at 134 mg/kg, ip dosed as Q4Dx3, day 7 schedule relative to control; type: functional, HL-60(TB); details: route intraperitoneal
[30] = Antitumor activity against human HL60(TB) cells xenografted in mouse assessed as tumor growth delay at 90 mg/kg, ip dosed as Q4Dx3, day 7 schedule relative to control; type: functional, HL-60(TB); details: route intraperitoneal
[31] = Antitumor activity against human HL60(TB) cells xenografted in mouse assessed as net log cell kill at 200 mg/kg, ip dosed as Q4Dx3, day 7 schedule relative to control; type: functional, HL-60(TB); details: route intraperitoneal
[32] = Antitumor activity against human HL60(TB) cells xenografted in mouse assessed as net log cell kill at 134 mg/kg, ip dosed as Q4Dx3, day 7 schedule relative to control; type: functional, HL-60(TB); details: route intraperitoneal
[33] = Antitumor activity against human HL60(TB) cells xenografted in mouse assessed as net log cell kill at 90 mg/kg, ip dosed as Q4Dx3, day 7 schedule relative to control; type: functional, HL-60(TB); details: route intraperitoneal
[34] = read-out: pLC50 (the source's name) (converted)

COc1ccc2c(c1)/C(=C\c1cccc(/C=C3/C(=O)Nc4ccc(OC)cc43)n1)C(=O)N2
GI50 [1]: 1.7 µM | CC50 [1, 34]: 43.7 µM | TGI ([1]; read-out: pTGI (converted)): 10.7 µM | GI50 [2]: 0.794 µM | CC50 [2, 34]: 30.9 µM | TGI ([2]; read-out: pTGI (converted)): 4.68 µM | GI50 [3]: 1.62 µM | CC50 [3, 34]: 63.1 µM | TGI ([3]; read-out: pTGI (converted)): 12.9 µM | GI50 [4]: 0.891 µM | CC50 [4, 34]: 13.5 µM | GI50 [5]: 1.12 µM | CC50 [5, 34]: 46.8 µM | TGI ([5]; read-out: pTGI (converted)): 9.33 µM | GI50 [6]: 1.45 µM | CC50 [6, 34]: 24 µM | TGI ([6]; read-out: pTGI (converted)): 4.27 µM | GI50 [7]: 1.66 µM | CC50 [7, 34]: 69.2 µM | TGI ([7]; read-out: pTGI (converted)): 9.33 µM | GI50 [8]: 1.48 µM | CC50 [8, 34]: 81.3 µM | TGI ([8]; read-out: pTGI (converted)): 14.8 µM | GI50 [9]: 0.617 µM | CC50 [9, 34]: 57.5 µM | TGI ([9]; read-out: pTGI (converted)): 3.8 µM | IC50 [10]: > 117 µM | IC50 [11]: > 117 µM | IC50 [12]: 30 µM | IC50 [13]: 30 µM | IC50 [14]: 30 µM | Activity [15]: Active | Activity [16]: Active | Activity [17]: Active | MTD [18]: 400 mg/kg | Activity [19]: 10% | Activity [20]: 6.4% | Activity [21]: 9.1% | Activity [22]: Non-toxic | Activity [23]: Non-toxic | Activity [24]: Non-toxic | T/C [25]: 90% | T/C [26]: 6.4% | T/C [27]: 138% | Activity [28]: 48% | Activity [29]: -17% | Activity [30]: 25% | LCK [31]: -0.8 | LCK [32]: -1.8 | LCK [33]: -1.1

Reference: ChEMBL document CHEMBL1155808, “Antitumor activity of bis-indole derivatives” (J Med Chem, 2008)
